Screens as filed in PubChem.
The list is not random: actives were taken first. Their share in the collection is about 5.8%.
Pf Dd2 inh = P. falciparum Dd2 growth inhibitors, primary screen, SYBR Green fluorescence, single dose replicates | 72 h; active compounds read low | activity change, % at 10 µM | 94,000 compounds, 2.3% hits; in the data active = activity change below about -80%; inconclusive = no clear call, values can overlap the other calls
T cruzi growth-1 = T. cruzi intracellular proliferation inhibitors, primary screen, cell-based, beta-gal Tulahuen parasites, NIH3T3 host, luminescence. T. cruzi beta-gal in NIH3T3, GalScreen luminescence, 90 h. inhibition, % at 8.34 µM. 77,000 compounds, 5.9% hits;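 active = mean inhibition above about 93%, with at least 55% of replicates each passing it, limit read from the data, passing the limit was not always enough; inconclusive = only one of those two conditions holds; inactive = neither condition holds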
GASC1 inh = inhibitors of GASC-1 (KDM4C) histone demethylase, primary screen, biochemical, single concentration HTS; GST-KDM4C 2-372, H3K9me3 peptide, LANCE TR-FRET; Lysine-specific demethylase 4C (Homo sapiens), Q9H3R0; 96,000 compounds, 0.15% hits; inhibition, % at 12.5 µM;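 active = mean replicate inhibition above about 25%, with at least 55% of replicates also reaching it, limit read from the data, passing the limit was not always enough; inconclusive = only one of those two conditions met; inactive = neither condition met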
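Material: N-terminal GST-fused human GASC-1 (KDM4C) fragment, residues 2-372. Input: 10 nM enzyme. Incubation: enzyme reaction 30 min, then detection 60 min, both room temperature. Doses: one test concentration per compound. Read-out basis: inhibition from TR-FRET ratio decrease. Detection: LANCE TR-FRET, excitation 340 nm, emissions 618 and 671 nm.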
IDH1 R132H inh = inhibitors of IDH1 R132H reductase, primary screen, biochemical, plate reader, single point; diaphorase/resazurin fluorescence, 60 min; inhibition, % at 10 µM; 70,000 compounds, 0.18% hits; in the data active = inhibition above about 34%; inconclusive = no clear call, values can overlap the other calls; inactive = below about 11%;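 note: 0% = DMSO and 100% = no enzyme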
Target sequence (O75874 whole entry R132H): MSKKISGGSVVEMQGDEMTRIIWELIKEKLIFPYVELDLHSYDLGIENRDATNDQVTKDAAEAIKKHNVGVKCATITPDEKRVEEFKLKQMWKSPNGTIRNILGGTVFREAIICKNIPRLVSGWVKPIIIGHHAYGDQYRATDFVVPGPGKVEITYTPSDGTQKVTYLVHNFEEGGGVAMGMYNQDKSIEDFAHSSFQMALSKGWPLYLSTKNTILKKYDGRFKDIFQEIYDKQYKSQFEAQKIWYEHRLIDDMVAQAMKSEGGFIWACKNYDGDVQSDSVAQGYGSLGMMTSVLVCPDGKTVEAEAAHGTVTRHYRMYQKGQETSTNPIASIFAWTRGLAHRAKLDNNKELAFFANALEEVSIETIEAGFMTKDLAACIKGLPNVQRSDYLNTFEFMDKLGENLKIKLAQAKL
T cruzi growth-2 = T. cruzi intracellular proliferation inhibitors, confirmation, cell-based, NIH3T3 host, beta-gal parasite, luminescence, cherry-pick | shares compounds with T cruzi growth-1 | T. cruzi beta-gal in NIH3T3, GalScreen luminescence, 90 h | inhibition, % at 8.35 µM | 5,600 compounds, 72% hits | AID 651739, 2012;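 active = mean replicate inhibition above about 95% and at least 55% of replicates individually reaching it, limit read from the data; inconclusive = only one of the two criteria is met; inactive = neither criterion is met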
T cruzi growth-3 = inhibitors of intracellular T. cruzi replication, confirmation, NIH3T3 host cells, beta-gal parasites, cherry-pick, set 2; 5,600 compounds, 21% hits; shares compounds with T cruzi growth-1; T. cruzi beta-gal in NIH3T3, GalScreen luminescence, 90 h; AID 651740, 2012; inhibition, % at 2.09 µM;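 active = mean inhibition above about 95%, with at least 55% of replicates also reaching it, limit read from the data; inconclusive = meets just one of the two conditions; inactive = meets neither condition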;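 note: plate controls were neutral control median for no effect and positive control median for full effect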
3T3 cytotox = cytotoxicity in mouse NIH/3T3 fibroblasts, confirmation, cytotoxicity control for T. cruzi proliferation inhibitor project, cell-based, cherry-pick, single point. shares compounds with T cruzi growth-1. NIH/3T3 viability, CellTiter-Glo ATP luminescence, 90 h. cytotoxicity (signal decrease), % at 8.35 µM. 5,600 compounds, 14% hits. AID 651742, 2012;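 active = mean signal decrease across replicates above about 35% based on untreated-well scatter, with enough replicates individually passing, limit read from the data; inconclusive = no rule stated though some were filed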;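 note: 0% = median of neutral control wells and 100% = median of positive control wells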
NIH3T3 tox 2 = NIH/3T3 fibroblast cytotoxicity, confirmation, cytotoxicity control, cell-based, cherry-pick, single point, set 2; 5,600 compounds, 56% hits; inhibition, % at 24.9 µM; shares compounds with T cruzi growth-1; NIH/3T3 viability, CellTiter-Glo ATP luminescence, 90 h;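 active = mean loss of cell viability signal at or above a set limit, and enough replicates individually reaching it; inconclusive = meets only the mean limit or only the replicate share; inactive = meets neither condition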;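 note: 0% = median of neutral control wells and 100% = median of positive control wells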
An asterisk follows results filed as active; u = inconclusive; x = no result given.

SMILES | Pf Dd2 inh | T cruzi growth-1 | GASC1 inh | IDH1 R132H inh | T cruzi growth-2 | T cruzi growth-3 | 3T3 cytotox | NIH3T3 tox 2
Cc1ccc(OCc2nc(N)nc(N(C)C)n2)cc1C | x | x | x | 0 | x | x | x | x
COc1ccc(C#Cc2ccc3c(c2)O[C@H](CN(C)S(=O)(=O)c2ccccc2F)[C@H](C)CN([C@H](C)CO)S3(=O)=O)cc1 | -76 | 124* | -2 | 0 | 109* | 107* | -9 | 33*
C[C@@H]1CN([C@H](C)CO)S(=O)(=O)c2ccc(C#Cc3ccc(F)cc3)cc2O[C@H]1CN(C)S(=O)(=O)c1ccc(F)cc1 | -34 | 110* | 0 | -3 | 98* | 110* | 41* | 55*
CNC(=O)C[C@H]1CC[C@@H]2[C@@H](COc3ccc(NC(=O)c4ccc5c(c4)OCO5)cc3C(=O)N2C)O1 | 0 | 108* | 0 | x | -32 | -8 | -14 | -5
C[C@H]1CN([C@@H](C)CO)S(=O)(=O)c2ccc(C#Cc3ccccc3F)cc2O[C@H]1CN(C)C(=O)Cc1ccccc1 | -26 | 125* | -1 | 0 | 109* | 65 | 26 | 103*
C=CCC/C=N/NC(=O)CCCCCC(=O)O | x | x | x | 0 | x | x | x | x
C[C@H](CO)N1C[C@H](C)[C@H](CN(C)S(=O)(=O)c2ccccc2F)OCc2ccccc2-c2c(n(C)c3ccccc23)C1=O | -87* | 99* | -1 | 3 | 104* | 83 | 44* | 97*
O=S(=O)(c1ccccc1)N1CCCCN2[C@@H](CO)[C@H](c3ccc(-c4ccccc4F)cc3)[C@@H]2C1 | 5 | 105* | -1 | x | 104* | 74 | 31 | 106*
C[C@@H]1CN([C@H](C)CO)C(=O)c2cccc(NC(=O)c3nc4ccccc4s3)c2O[C@H]1CN(C)Cc1ccc(C(=O)Nc2ccccc2N)cc1 | -92* | 104* | 3 | x | 108* | 77 | -12 | 33*
C[C@@H]1CCCCO[C@@H](CN(C)Cc2ccc(C(F)(F)F)cc2)[C@@H](C)CN([C@H](C)CO)C(=O)c2cc(NC(=O)Nc3ccc(C(F)(F)F)cc3)ccc2O1 | 62 | 99* | 0 | x | 112* | 105* | 18 | 6
C[C@@H]1CN([C@@H](C)CO)C(=O)c2cc(NC(=O)Nc3cccc4ccccc34)ccc2O[C@@H](C)CCCCO[C@@H]1CN(C)Cc1ccncc1 | -46 | 8 | -1 | x | x | x | x | x
C[C@@H]1CCCCO[C@@H](CN(C)CC2CC2)[C@H](C)CN([C@@H](C)CO)C(=O)c2cc(NC(=O)Nc3ccc(C(F)(F)F)cc3)ccc2O1 | -56 | 26 | -1 | x | x | x | x | x
C/C=C/c1ccc([C@@H]2[C@@H](CO)N(Cc3ccccn3)[C@H]2CNC(C)=O)cc1 | 9 | 79 | 3 | x | x | x | x | x
C[C@H](CO)N1C[C@H](C)[C@@H](CN(C)C)Oc2cc(C#Cc3cccnc3)ccc2S1(=O)=O | -30 | -7 | 1 | 3 | x | x | x | x
CCCN1C[C@@H](C)[C@H](OC)CN(C)C(=O)c2ccc(NC(=O)Nc3ccccc3F)cc2OC[C@@H]1C | -44 | 21 | -1 | 1 | x | x | x | x
O=C(C[C@@H]1CC[C@@H]2[C@H](COC[C@H](O)CN2Cc2ccccc2)O1)N[C@@H]1CCN(Cc2ccccc2)C1 | -19 | 77 | 2 | x | x | x | x | x
Cc1ccc(S(=O)(=O)N(C)C[C@H]2OCCCC[C@H](C)Oc3ccc(NS(=O)(=O)c4ccccc4)cc3C(=O)N([C@H](C)CO)C[C@H]2C)cc1 | -80 | u | -2 | x | x | x | x | x
CC(=O)N(C)C[C@H]1Oc2cc(-c3cccnc3)ccc2S(=O)(=O)N([C@@H](C)CO)C[C@@H]1C | 35 | -70 | 0 | 0 | x | x | x | x
C[C@H]1CCCCO[C@@H](CN(C)S(=O)(=O)c2cccs2)[C@@H](C)CN([C@@H](C)CO)C(=O)c2cc(NC(=O)Nc3ccc(C(F)(F)F)cc3)ccc2O1 | -89* | u | 0 | 1 | 96* | 110* | -13 | 7
OC[C@H]1[C@@H](c2ccc(C#Cc3cccnc3)cc2)[C@H]2CN(Cc3ccccc3F)CCCCN21 | -58 | u | 2 | x | 106* | 92 | 15 | 74*
C[C@@H]1CN([C@H](C)CO)S(=O)(=O)c2ccc(-c3ccncc3)cc2O[C@@H]1CN(C)Cc1cccnc1 | 27 | 73 | x | x | x | x | x | x
C[C@H]1CCCCO[C@H](CN(C)CC2CCCCC2)[C@@H](C)CN([C@@H](C)CO)C(=O)c2cc(NC(=O)Nc3ccc(F)cc3)ccc2O1 | -83* | 115* | -2 | 0 | 97* | 114* | 47* | 103*
COc1ccccc1-c1ccc2c(c1)[C@@H]1[C@@H](CCN1S(=O)(=O)c1cn(C)cn1)[C@@H](CO)N2 | -17 | 43 | -1 | x | x | x | x | x
CN1C(=O)c2cc(NC(=O)c3cccs3)ccc2OC[C@@H]2O[C@@H](CC(=O)NCCN3CCCCC3)CC[C@H]21 | -27 | 22 | 4 | x | x | x | x | x
CCOc1cccc2c(C)nc(Nc3nc4c(c(=O)[nH]3)CCCC4)nc12 | x | x | x | 2 | x | x | x | x
CC(C)CC#Cc1ccc([C@H]2[C@H]3CN(C(=O)c4ccc5c(c4)OCO5)CCCCN3[C@H]2CO)cc1 | -35 | 113* | 0 | x | 101* | 78 | 14 | 104*
C[C@H](CO)N1C[C@H](C)[C@@H](CN(C)Cc2ccc(-c3ccccc3)cc2)Oc2c(NC(=O)c3ccncc3)cccc2C1=O | -28 | 102* | 1 | x | 105* | 98* | 49* | 36*
C[C@H]1CN([C@@H](C)CO)S(=O)(=O)c2ccc(C#CC3CC3)cc2O[C@H]1CN(C)Cc1ccccc1F | -11 | 106* | 14 | -1 | 106* | 77 | 11 | 107*
